Assay results published in ChEMBL document CHEMBL1671864, “First assessment in humans of the safety, tolerability, pharmacokinetics, and ex vivo pharmacodynamic antimalarial activity of the new artemisinin derivative artemisone” (Antimicrob Agents Chemother, 2008).
In brackets after ≈: the same amount, converted by molar mass.

Key:
Plasma [1] = assay: Half-life in healthy human plasma assessed as metabolite BAY 78-1788 half-life at 80 mg, po administered as single ascending doses during 10 hrs overnight fasting state; assay type: ADME, organism-based; settings: in vivo
How it was run: (§1)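 Healthy Caucasian male volunteers, single oral dose with 240 ml water after a 10-h overnight fast. Heparinised venous blood was drawn predose and at 0.25–14 h. Plasma was stored frozen. Parent drug and metabolites M1–M3 were measured by LC/MS-MS (MRM, deuterated internal standard). Noncompartmental analysis gave Cmax observed, t1/2 = 0.693/kel (terminal regression) and MRT = AUMC/AUC. Values are geometric means.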

Plasma [2] = assay: Ratio of AUC (0 to infinity) for metabolite BAY 78-1788 to AUC (0 to infinity) for compound in healthy human plasma at 80 mg, po administered as single dose for 3 days measured after 1 day; assay type: ADME, organism-based; settings: in vivo, 24 h
How it was run: (§2)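 Healthy Caucasian men (8 active, 4 placebo per dose) dosed with tablets daily for 3 days after 10-h fast. Plasma sampled 0.25–14 h after first and last doses. Parent and metabolites M1–M3 measured by LC/MS-MS (200 µl plasma). Metabolic ratio is metabolite AUC0-∞ divided by parent AUC0-∞ (log-linear trapezoidal, extrapolated by last concentration/kel). First vs third dose compared by paired t test.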

Plasma [3] = assay: AUC in healthy human plasma assessed as metabolite BAY 78-1788 AUC at 80 mg, po administered as four 20 mg immediate release tablets daily for 3 days during 10 hrs overnight fasting state measured after 1 day; assay type: ADME, organism-based; parameters: dose 80 mg, time < 10 hr, route oral; settings: in vivo
How it was run: (§3)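 Healthy Caucasian male volunteers took 40 mg (two 20-mg IR tablets) or 80 mg (four tablets) orally once daily for 3 days, with 240 ml water after a 10-h fast. Plasma was sampled predose to 14 h after the first and last doses. M1/M2/M3 were quantified by LC/MS-MS MRM against a D4-labelled internal standard. Cmax was read from observed data and AUC by log-linear trapezoidal rule, noncompartmental, geometric means.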

Plasma [4] = assay: AUC in healthy human plasma assessed as metabolite BAY 78-1788 AUC at 80 mg, po administered as four 20 mg immediate release tablets daily for 3 days during 10 hrs overnight fasting state measured after 3 day; assay type: ADME, organism-based; parameters: dose 80 mg, time < 10 hr, route oral; settings: in vivo; how it was run: as §3
Plasma [5] = assay: Half life in healthy human plasma assessed as metabolite BAY 78-1788 Half life at 80 mg, po administered as four 20 mg immediate release tablets daily for 3 days during 10 hrs overnight fasting state measured after 1 day; assay type: ADME, organism-based; settings: in vivo, 24 h
How it was run: (§4)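 Healthy Caucasian males took tablets once daily for 3 days with 240 ml water after a 10-h fast. Heparinised blood was drawn predose and at 0.25–14 h after the first and last doses. Plasma parent drug and metabolites M1–M3 were measured by LC/MS-MS (MRM, deuterated internal standard). Noncompartmental analysis gave Cmax observed, t1/2 = 0.693/kel and MRT = AUMC/AUC. Values are geometric means.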

Plasma [6] = assay: Ratio of AUC (0 to infinity) for metabolite BAY 78-1788 to AUC (0 to infinity) for compound in healthy human plasma at 40 mg, po administered as single dose for 3 days measured after 3 days; assay type: ADME, organism-based; settings: in vivo, 72 h; how it was run: as §2
Plasma [7] = assay: AUC in healthy human plasma assessed as metabolite BAY 78-1788 AUC at 40 mg, po administered as two 20 mg immediate release tablets daily for 3 days during 10 hrs overnight fasting state measured after 1 day; assay type: ADME, organism-based; parameters: dose 40 mg, time < 10 hr, route oral; settings: in vivo; how it was run: as §3
Plasma [8] = assay: AUC (0 to infinity) in healthy human plasma assessed as metabolite BAY 78-1788 AUC (0 to infinity) at 80 mg, po administered as single ascending doses during 10 hrs overnight fasting state; assay type: ADME, organism-based; parameters: dose 80 mg, time infinity, route oral; settings: in vivo
How it was run: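 Healthy Caucasian male volunteers, single oral dose of 80 mg as four 20-mg immediate-release tablets, taken with 240 ml water after a 10-h overnight fast. Lithium-heparin venous blood was drawn predose and at 0.25–14 h, and plasma was stored frozen. Metabolites M1/M2/M3 were measured by LC/MS-MS (positive-ion MRM, deuterated internal standard). Noncompartmental analysis, AUC by log-linear trapezoidal rule extrapolated to infinity (Clast/kel), geometric means.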

Plasma [9] = assay: AUC in healthy human plasma assessed as metabolite BAY 78-1788 AUC at 40 mg, po administered as two 20 mg immediate release tablets daily for 3 days during 10 hrs overnight fasting state measured after 3 day; assay type: ADME, organism-based; parameters: dose 40 mg, time < 10 hr, route oral; settings: in vivo; how it was run: as §3
Plasma [10] = assay: Tmax in healthy human plasma assessed as metabolite BAY 78-1788 Tmax at 80 mg, po administered as four 20 mg immediate release tablets daily for 3 days during 10 hrs overnight fasting state measured after 3 day; assay type: ADME, organism-based; settings: in vivo, 72 h
How it was run: (§5)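 Healthy Caucasian men (8 active, 4 placebo per dose) dosed with tablets daily for 3 days after 10-h fast. Lithium-heparin plasma sampled predose and 0.25–14 h after day-1 and day-3 doses, stored frozen. Parent and M1–M3 quantified by LC/MS-MS in positive-ion MRM. Tmax taken directly from observed individual data.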

Plasma [11] = assay: Cmax in healthy human plasma assessed as metabolite BAY 78-1788 Cmax at 40 mg, po administered as two 20 mg immediate release tablets daily for 3 days during 10 hrs overnight fasting state measured after 1 day; assay type: ADME, organism-based; parameters: dose 40 mg, route oral; settings: in vivo, 24 h; how it was run: as §3
Plasma [12] = assay: Half life in healthy human plasma assessed as metabolite BAY 78-1788 Half life at 40 mg, po administered as two 20 mg immediate release tablets daily for 3 days during 10 hrs overnight fasting state measured after 3 day; assay type: ADME, organism-based; settings: in vivo, 72 h; how it was run: as §4
Plasma [13] = assay: Half life in healthy human plasma assessed as metabolite BAY 78-1788 Half life at 40 mg, po administered as two 20 mg immediate release tablets daily for 3 days during 10 hrs overnight fasting state measured after 1 day; assay type: ADME, organism-based; settings: in vivo; how it was run: as §4
Plasma [14] = assay: Cmax in healthy human plasma assessed as metabolite BAY 78-1788 Cmax at 40 mg, po administered as two 20 mg immediate release tablets daily for 3 days during 10 hrs overnight fasting state measured after 3 day; assay type: ADME, organism-based; parameters: dose 40 mg, route oral; settings: in vivo, 72 h; how it was run: as §4
Plasma [15] = assay: Cmax in healthy human plasma assessed as metabolite BAY 78-1788 Cmax at 80 mg, po administered as single ascending doses during 10 hrs overnight fasting state; assay type: ADME, organism-based; parameters: dose 80 mg, route oral; settings: in vivo; how it was run: as §1
Plasma [16] = assay: Cmax in healthy human plasma assessed as metabolite BAY 78-1788 Cmax at 80 mg, po administered as four 20 mg immediate release tablets daily for 3 days during 10 hrs overnight fasting state measured after 3 day; assay type: ADME, organism-based; parameters: dose 80 mg, route oral; settings: in vivo, 72 h; how it was run: as §4
Plasma [17] = assay: Ratio of AUC (0 to infinity) for metabolite BAY 78-1788 to AUC (0 to infinity) for compound in healthy human plasma at 40 mg, po administered as single dose for 3 days measured after 1 day; assay type: ADME, organism-based; settings: in vivo, 24 h; how it was run: as §2
Plasmodium falciparum = assay: Antimalarial activity against Plasmodium falciparum K1 in human plasma assessed as inhibition of hypoxanthine uptake by intraerythrocytic malaria parasites by hypoxanthine incorporation assay; assay type: functional, organism-based
How it was run: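 K1 or TM90-C2A parasites were sorbitol-synchronized and cultured in RPMI 1640. Drug was diluted in drug-free human serum (0.04–40 ng/ml) or subject plasma was diluted twofold (8–8,192). Parasites were added at 2% hematocrit, 1% parasitemia (>95% rings), and [3H]hypoxanthine uptake was measured over 48 h. IC50 or ID50 came from concentration or dilution-response curves. Equivalent concentration = ID50 × IC50.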

Plasma [18] = assay: Ratio of AUC (0 to infinity) for metabolite BAY 78-1788 to AUC (0 to infinity) for compound in healthy human plasma at 80 mg, po administered as single dose for 3 days measured after 3 days; assay type: ADME, organism-based; settings: in vivo, 72 h; how it was run: as §2
Plasma [19] = assay: Half life in healthy human plasma assessed as metabolite BAY 78-1788 Half life at 80 mg, po administered as four 20 mg immediate release tablets daily for 3 days during 10 hrs overnight fasting state measured after 3 day; assay type: ADME, organism-based; settings: in vivo, 72 h; how it was run: as §4
Plasma [20] = assay: Tmax in healthy human plasma assessed as metabolite BAY 78-1788 Tmax at 40 mg, po administered as two 20 mg immediate release tablets daily for 3 days during 10 hrs overnight fasting state measured after 3 day; assay type: ADME, organism-based; settings: in vivo, 72 h; how it was run: as §5
Plasma [21] = assay: Cmax in healthy human plasma assessed as metabolite BAY 78-1788 Cmax at 80 mg, po administered as four 20 mg immediate release tablets daily for 3 days during 10 hrs overnight fasting state measured after 1 day; assay type: ADME, organism-based; parameters: dose 80 mg, route oral; settings: in vivo, 24 h; how it was run: as §4
Plasma [22] = assay: Tmax in healthy human plasma assessed as metabolite BAY 78-1788 Tmax at 80 mg, po administered as four 20 mg immediate release tablets daily for 3 days during 10 hrs overnight fasting state measured after 1 day; assay type: ADME, organism-based; settings: in vivo, 24 h; how it was run: as §5
Plasma [23] = assay: Tmax in healthy human plasma assessed as metabolite BAY 78-1788 Tmax at 40 mg, po administered as two 20 mg immediate release tablets daily for 3 days during 10 hrs overnight fasting state measured after 1 day; assay type: ADME, organism-based; settings: in vivo, 24 h; how it was run: as §5

`C[C@H]1[C@H](N2CCS(=O)(=O)CC2)O[C@@H]2O[C@]3(C)C[C@H](O)[C@H]4[C@H](C)CC[C@@H]1[C@@]24OO3` showed a t1/2 (Plasma [1]) of 1.36 h, a Ratio (Plasma [2]) of 0.91 and an AUC (Plasma [3]) of 302.4 ng·h/mL. It also gave an AUC (Plasma [4]) of 263 ng·h/mL, a t1/2 (Plasma [5]) of 1.59 h and a Ratio (Plasma [6]) of 0.65. For the same compound, the AUC (Plasma [7]) was 117.3 ng·h/mL, the AUC (Plasma [8]) was 379.9 ng·h/mL and the AUC (Plasma [9]) was 115.1 ng·h/mL. For the same compound, the Tmax (Plasma [10]) was 2.5 h, the Cmax (Plasma [11]) was 40.6 ng/mL and the t1/2 (Plasma [12]) was 1.28 h. The t1/2 (Plasma [13]) was 1.31 h, the Cmax (Plasma [14]) was 36.4 ng/mL and the Cmax (Plasma [15]) was 108.9 ng/mL. It also gave a Cmax (Plasma [16]) of 66.5 ng/mL, a Ratio (Plasma [17]) of 0.71 and an IC50 (Plasmodium falciparum) of 0.0257 µg/mL (≈ 0.0616 µM). For the same compound, the Ratio (Plasma [18]) was 0.82, the t1/2 (Plasma [19]) was 1.44 h and the Tmax (Plasma [20]) was 2 h. For the same compound, the Cmax (Plasma [21]) was 87.2 ng/mL, the Tmax (Plasma [22]) was 2 h and the Tmax (Plasma [23]) was 1.75 h.
